Measurements published in ChEMBL document CHEMBL1149182, “Cyclodextrin-derived diorganyl tellurides as glutathione peroxidase mimics and inhibitors of thioredoxin reductase and cancer cell growth” (J Med Chem, 2004).

How the values were obtained:
[1] = system: MCF7; test: Inhibition of growth of MCF-7 breast cancer cells in culture; type: functional, cell-based; details: Homo sapiens
Outline: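 Human MCF-7 cells seeded at 3000/well in DMEM + 10% FBS, 16 h at 37 °C, 5.5% CO2, then compound 0.1–20 μM for 72 h. MTT added for 3 h, formazan dissolved in DMSO, dual OD read at 595/655 nm. Viability given as % of untreated control. IC50 is concentration halving growth versus control. Triplicate determinations.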

[2] = target: T1, Thioredoxin reductase (Homo sapiens, UniProt Q16881+Q9NNW7+Q86VQ6); test: Inhibition of thioredoxin reductase in the presence of thioredoxinand insulin; type: protein assay
Outline: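 Insulin reduction coupled to Trx/TrxR, final concentrations: 100 mM HEPES pH 7.2, 5 mM EDTA, 1 mM NADPH, 1.0 μM TrxR, 0.8 μM Trx, 2.5 mg/mL bovine insulin plus inhibitor. 30 min at 37 °C, stopped with 6 M guanidine HCl/50 mM Tris pH 8.0/10 mM DTNB, absorbance at 412 nm. IC50 for 50% inhibition of thionitrobenzoate formation.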

[3] = target: T1, Thioredoxin reductase; test: Inhibition of thioredoxin reductase; type: protein assay
Outline: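 TrxR-only activity in HE buffer (100 mM HEPES pH 7.2, 5 mM EDTA) with 1.0 μM TrxR, 10 mM DTNB, 1 mM NADPH and inhibitor (final). Compound and enzyme added first, reaction started with NADPH/DTNB at 37 °C. OD 412 nm read every 10 s for initial linear rates. IC50 is 50% inhibition of thionitrobenzoate formation.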

Row | SMILES | IC50 [1] | IC50 [2] | IC50 [3]
1 | CN(C)c1ccc([Te]CC2O[C@@H]3O[C@@H]4C(CO)O[C@H](O[C@@H]5C(CO)O[C@H](O[C@@H]6C(CO)O[C@@H](O[C@@H]7C(CO)O[C@H](O[C@@H]8C(CO)O[C@H](O[C@@H]9C(CO)O[C@H](O[C@H]2C(O)C3O)C(O)C9O)C(O)C8O)C(O)C7O)C(O)C6O)C(O)C5O)C(O)C4O)cc1 (stereo partly specified) | 10.4 µM | 3.4 µM | 0.26 µM
2 | COc1ccc([Te]CC2O[C@@H]3O[C@@H]4C(CO)O[C@H](O[C@@H]5C(CO)O[C@H](O[C@@H]6C(CO)O[C@@H](O[C@@H]7C(CO)O[C@H](O[C@@H]8C(CO)O[C@H](O[C@@H]9C(CO)O[C@H](O[C@H]2C(O)C3O)C(O)C9O)C(O)C8O)C(O)C7O)C(O)C6O)C(O)C5O)C(O)C4O)cc1 (stereo partly specified) | 4.6 µM | 7.6 µM | 1.6 µM
3 | OCC1O[C@@H]2O[C@@H]3C(C[Se]c4ccccc4)O[C@H](O[C@@H]4C(CO)O[C@H](O[C@@H]5C(CO)O[C@H](O[C@@H]6C(CO)O[C@@H](O[C@@H]7C(CO)O[C@H](O[C@@H]8C(CO)O[C@H](O[C@H]1C(O)C2O)C(O)C8O)C(O)C7O)C(O)C6O)C(O)C5O)C(O)C4O)C(O)C3O (stereo partly specified) | 10.2 µM | 18 µM | 17.8 µM
4 | OCC1O[C@@H]2O[C@@H]3C(CO)O[C@H](O[C@@H]4C(CO)O[C@H](O[C@@H]5C(CO)O[C@@H](O[C@@H]6C(CO)O[C@H](O[C@@H]7C(C[Te]CC8O[C@@H]9O[C@@H]%10C(CO)O[C@@H](O[C@@H]%11C(CO)O[C@H](O[C@@H]%12C(CO)O[C@H](O[C@@H]%13C(CO)O[C@H](O[C@@H]%14C(CO)O[C@H](O[C@@H]%15C(CO)O[C@H](O[C@H]8C(O)C9O)C(O)C%15O)C(O)C%14O)C(O)C%13O)C(O)C%12O)C(O)C%11O)C(O)C%10O)O[C@H](O[C@@H]8C(CO)O[C@H](O[C@H]1C(O)C2O)C(O)C8O)C(O)C7O)C(O)C6O)C(O)C5O)C(O)C4O)C(O)C3O (stereo partly specified) | 1.4 µM | 0.5 µM | 2.4 µM
5 | CCCC[Te]CC1O[C@@H]2O[C@@H]3C(CO)O[C@H](O[C@@H]4C(CO)O[C@H](O[C@@H]5C(CO)O[C@@H](O[C@@H]6C(CO)O[C@H](O[C@@H]7C(CO)O[C@H](O[C@@H]8C(CO)O[C@H](O[C@H]1C(O)C2O)C(O)C8O)C(O)C7O)C(O)C6O)C(O)C5O)C(O)C4O)C(O)C3O (stereo partly specified) | 6 µM | 1.2 µM | 18 µM
6 | OCC1O[C@@H]2O[C@@H]3C(C[Te]c4ccc(O)cc4)O[C@H](O[C@@H]4C(CO)O[C@H](O[C@@H]5C(CO)O[C@H](O[C@@H]6C(CO)O[C@@H](O[C@@H]7C(CO)O[C@H](O[C@@H]8C(CO)O[C@H](O[C@H]1C(O)C2O)C(O)C8O)C(O)C7O)C(O)C6O)C(O)C5O)C(O)C4O)C(O)C3O (stereo partly specified) | 1.6 µM | 4 µM | 18 µM
7 | OCC1O[C@@H]2O[C@@H]3C(C[Te]c4ccccc4)O[C@H](O[C@@H]4C(CO)O[C@H](O[C@@H]5C(CO)O[C@H](O[C@@H]6C(CO)O[C@@H](O[C@@H]7C(CO)O[C@H](O[C@@H]8C(CO)O[C@H](O[C@H]1C(O)C2O)C(O)C8O)C(O)C7O)C(O)C6O)C(O)C5O)C(O)C4O)C(O)C3O (stereo partly specified) | 10.1 µM | 7.6 µM | 1.6 µM
